Laboratory results published in ChEMBL document CHEMBL1275406, “Comparison of the antimicrobial effects of chlorine, silver ion, and tobramycin on biofilm” (2008).
Calls of active or inactive are those of the source. The calls are words filed in the database; no cut-off is given here.

Legend:
Pseudomonas aeruginosa [1] = assay: Antimicrobial activity against Pseudomonas aeruginosa PAO1 grown as biofilm assessed as concentration and time required inactivate 2 log bacterial cells; type: functional
Method in brief: (§1)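 PAO1 biofilm grown 24 h batch then 24 h continuous flow on coupons, exposed to 10 mg/liter agent unstirred. Biofilm dislodged by sonication/vortexing, plate counted after 24 h at 37°C in triplicate. Log10 reduction plotted against concentration × contact time; CT for 2-log inactivation taken by extrapolating the curve. Experiments repeated 2–3 times.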

Pseudomonas aeruginosa [2] = assay: Antimicrobial activity against Pseudomonas aeruginosa PAO1 assessed as log reduction in bacterial count at 10 mg/L after 50 mins by plate count method; type: functional
Method in brief: (§2)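 P. aeruginosa PAO1 biofilm grown on reactor coupons (24 h batch in 1/100-strength TSB, room temp, 100 rpm, then 24 h continuous flow in 1/300-strength TSB). Coupons rinsed and soaked unstirred in 10 mg/liter agent. Biofilm removed by sonication/vortexing in PBS. Counts by plate count (24 h, 37°C), CTC (1.6 μg/ml) or Syto9/propidium iodide stain on filtered cells, each normalized to DAPI total and to untreated biofilm; log10 reduction.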

Pseudomonas aeruginosa [3] = assay: Antimicrobial activity against Pseudomonas aeruginosa PAO1 grown as biofilm assessed as respiratory activity by CTC-DAPI staining; type: functional, organism-based
Method in brief: (§3)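 P. aeruginosa PAO1 reactor-grown biofilm coupons soaked in 10 mg/liter agent without stirring. Coupons stained 1 h in the dark with BacLight Syto9/propidium iodide or CTC (1.6 μg/ml, 37°C) plus DAPI (10 μg/ml), then imaged by confocal microscopy. Ratios are read at the point where plate-count culturability fell to 60%, normalized to untreated biofilm.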

Pseudomonas aeruginosa [4] = assay: Antimicrobial activity against Pseudomonas aeruginosa PAO1 grown as planktonic cells assessed as concentration and time required inactivate 2 log bacterial cells; type: functional
Method in brief: (§4)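 Washed overnight PAO1 cultures at 10^6 CFU/ml in 50 ml, exposed to agent at 1 or 10 mg/liter (data averaged) in capped flasks with slow magnetic stirring. Survival by plate count only. Log10 reduction plotted against CT (mg·min/liter); CT90 or 2-log CT read or extrapolated from the curve.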

Pseudomonas aeruginosa [5] = assay: Antimicrobial activity against Pseudomonas aeruginosa PAO1 grown as planktonic cells assessed as concentration and time required inactivate 1 log bacterial cells; type: functional; method in brief: as §4
Pseudomonas aeruginosa [6] = assay: Antimicrobial activity against Pseudomonas aeruginosa PAO1 assessed as log reduction in bacterial count at 10 mg/L after 50 mins by BacLight Live/Dead staining; type: functional; method in brief: as §2
Pseudomonas aeruginosa [7] = assay: Ratio of antimicrobial activity against Pseudomonas aeruginosa PAO1 grown as biofilm assessed as concentration and time required inactivate 2 log bacterial cells to antimicrobial activity against Pseudomonas aeruginosa PAO1 grown as planktonic cells assessed as concentration and time required inactivate 2 log bacterial cells; type: functional
Method in brief: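 Ratio computed as biofilm CT over planktonic CT for 2-log inactivation of PAO1. Biofilm values come from coupons exposed to 10 mg/liter agent. Planktonic values come from 10^6 CFU/ml suspensions exposed to 1 or 10 mg/liter. Both were measured by plate count.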

Pseudomonas aeruginosa [8] = assay: Antimicrobial activity against Pseudomonas aeruginosa PAO1 grown as biofilms; type: functional, organism-based; method in brief: as §1
Pseudomonas aeruginosa [9] = assay: Antimicrobial activity against Pseudomonas aeruginosa PAO1 grown as biofilm assessed as membrane integrity by BacLight Live/Dead staining; type: functional; method in brief: as §3
Pseudomonas aeruginosa [10] = assay: Antimicrobial activity against Pseudomonas aeruginosa PAO1 assessed as log reduction in bacterial count at 10 mg/L after 50 mins by CTC staining; type: functional; method in brief: as §2

NC[C@H]1O[C@H](O[C@H]2[C@H](O)[C@@H](O[C@H]3O[C@H](CO)[C@@H](O)[C@H](N)[C@H]3O)[C@H](N)C[C@@H]2N)[C@H](N)C[C@@H]1O [TOBRAMYCIN]
Activity (Pseudomonas aeruginosa [1]): 1000 mg·min/L
FC (Pseudomonas aeruginosa [2]): 1.5
Activity (Pseudomonas aeruginosa [3]): Active
Activity (Pseudomonas aeruginosa [4]): 30 mg·min/L
Activity (Pseudomonas aeruginosa [5]): 20 mg·min/L
FC (Pseudomonas aeruginosa [6]): 0.2
Ratio (Pseudomonas aeruginosa [7]): 33
Activity (Pseudomonas aeruginosa [8]): Active
Activity (Pseudomonas aeruginosa [9]): 70%
FC (Pseudomonas aeruginosa [10]): 0.9
